Data from ChEMBL document CHEMBL4680166, “Dual-functional conjugates improving cancer immunochemotherapy by inhibiting tubulin polymerization and indoleamine-2,3-dioxygenase” (Eur J Med Chem, 2020).
Calls of active or inactive are those of the source. No cut-off for these calls is given here.

What was measured:
[1] = Antitumor immunity against IFN-gamma stimulated human HeLa cells co-cultured with PHA-M-stimulated human PBMC cells assessed as induction of CD3+ T cell proliferation at 0.1 uM preincubated for 2 days measured after co-culturing with PBMC for 6 days by flow cytometry (reference value: 6 to 6.2%); format: functional; conditions: time 8 day
Tubulin (Homo sapiens) = Tubulin (Homo sapiens) (UniProt P68371+Q9H4B7+P0DPH7+P68366+Q13509+Q71U36+P04350+Q3ZCM7+P07437+P68363+Q9BQE3+Q6PEY2+Q13885+Q9BVA1+Q9BUF5); assay: Inhibition of tubulin polymerization in human HeLa cells assessed as disruption of microtubule network organization measured after 24 hrs by DAPI staining based immunofluorescence method; format: cell-based; conditions: dose 0.1-0.5 µM
Outline: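 HeLa cells in six-well plates were treated 24 h. Fixed in 4% paraformaldehyde (37 °C, 15 min), permeabilised with 0.5% Triton X-100 and blocked with 10% goat serum. Incubated with α-tubulin primary antibody overnight, then fluorescent secondary antibody 1 h, with DAPI for nuclei. Imaged by confocal microscopy.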

HeLa [2] = assay: Induction of apoptosis in human HeLa cells assessed as viable cells at 0.5 uM measured after 24 hrs by Annexin-V-FITC and PI staining based flow cytometry (reference value: 96.3%); format: functional; conditions: read-out: Activity
Outline: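 HeLa cells were treated 24 h, washed twice in PBS and resuspended in binding buffer. Stained with annexin V-FITC and PI for 30 min in the dark at room temperature, then analysed by flow cytometry.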

HeLa [3] = assay: Induction of apoptosis in human HeLa cells assessed as mitochondrial membrane potential dissipation at 0.5 uM incubated for 24 hrs by JC-1 staining based flow cytometry (reference value: 6.6%); format: functional
HeLa [4] = assay: Induction of apoptosis in human HeLa cells assessed as upregulation of caspase-3 protein expression at 0.5 uM measured after 24 hrs by western blot analysis; format: functional, cell-based
Outline: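 HeLa cells were treated 24 h at 37 °C and lysed in buffer containing PMSF. Protein quantified by BCA, equal amounts separated by SDS-PAGE and transferred to nitrocellulose. Blocked in 5% milk, primary antibodies overnight at 4 °C, peroxidase secondary 2 h at 25 °C. Detection by chemiluminescence, β-actin as loading control.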

HeLa [5] = assay: Inhibition of cell migration in human HeLa cells at 0.5 uM measured after 24 hrs by wound healing assay (reference value: 61%); format: functional
Outline: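 Confluent HeLa monolayers were scratched with a pipette tip and washed with ice-cold PBS. Incubated 24 h at 37 °C in DMEM/10% FBS containing compound. Wounds were photographed at 0 and 24 h and migration distance measured manually.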

HeLa [6] = assay: Inhibition of IDO1 expression in hIFNgamma-stimulated human HeLa cells assessed as decrease in kynurenine production at 0.1 uM measured after 48 hrs by reverse-phase HPLC analysis; format: functional
Outline: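 HeLa cells were given fresh L-tryptophan-containing medium with hIFN-γ (25 ng/mL) plus compound for 48 h. Collected cells were treated with 20% trichloroacetic acid and centrifuged. Supernatant analysed by reversed-phase HPLC (ODS column, acetonitrile/water, 1.0 mL/min, […]).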

HeLa [7] = assay: Antitumor activity against human HeLa cells xenografted in BALB/c mouse assessed as inhibition of tumor volume at 30 mg/kg/day, iv administered for 21 days by caliper analysis; format: functional; conditions: 504 h, time 21 day
Outline: (§1)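 Male BALB/c nude mice, five weeks old, 18-22 g. Inoculated subcutaneously in the right armpit with 1 × 10⁷ HeLa cells/0.1 mL. At 120-150 mm³, randomized to four groups of five. Once-daily tail-vein injection for 21 days in Tween 80/physiological saline; controls received saline. Tumor volume measured every 2 days by caliper, V = AB²/2.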

HeLa [8] = assay: Antitumor activity against human HeLa cells xenografted in BALB/c mouse assessed as inhibition of tumor volume at 15 mg/kg/day, iv administered for 21 days by caliper analysis; format: functional; conditions: 504 h, time 21 day; outline: as §1
[9] = Toxicity in BALB/c nude mouse […] with human HeLa cells assessed as body weight changes at 15 mg/kg/day, iv for 21 days; format: organism-based; conditions: in vivo, 504 h, time 21 day
[10] = Toxicity in BALB/c nude mouse transfected with human HeLa cells assessed as liver damage at 30 mg/kg/day, iv for 21 days by H&E staining based immunohistochemistry; format: organism-based; conditions: in vivo, 504 h, time 21 day
Outline: (§2)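 HeLa xenografts were grown s.c. in male BALB/c nude mice, which received i.v. tail-vein doses once daily for 21 days in Tween 80/saline vehicle, with saline controls. After 3 weeks the mice were sacrificed. Organs from one mouse per group were fixed in 4% paraformaldehyde, paraffin-embedded and sectioned. Sections were dewaxed, stained with Harris hematoxylin and eosin-phloxine, and examined microscopically for histopathologic changes.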

HeLa [11] = assay: Induction of cell cycle arrest in human HeLa cells assessed as accumulation at G1 phase at 0.5 uM measured after 24 hrs by propidium iodide/RNAse staining based flow cytometry (reference value: 61.5%); format: functional
HeLa [12] = assay: Induction of cell cycle arrest in human HeLa cells assessed as accumulation at S phase at 0.5 uM measured after 24 hrs by propidium iodide/RNAse staining based flow cytometry (reference value: 27.8%); format: functional
HeLa [13] = assay: Induction of apoptosis in human HeLa cells assessed as mitochondrial membrane potential dissipation by measuring increase in green fluorescence intensity at 0.5 uM incubated for 24 hrs by JC-1 staining based fluorescence microscopic analysis; format: functional, cell-based
HeLa [14] = assay: Antitumor activity against human HeLa cells xenografted in iv dosed BALB/c mouse assessed as inhibition of tumor growth administered once daily for 21 days by caliper analysis; format: functional, organism-based; conditions: dose 15-30 mg/kg/day, time 21.0 day; outline: as §1
[15] = Toxicity in BALB/c nude mouse transfected with human HeLa cells assessed as heart damage at 30 mg/kg/day, iv for 21 days by H&E staining based immunohistochemistry; format: organism-based; conditions: in vivo, 504 h, time 21 day; outline: as §2
[16] = Toxicity in BALB/c nude mouse transfected with human HeLa cells assessed as lung damage at 30 mg/kg/day, iv for 21 days by H&E staining based immunohistochemistry; format: organism-based; conditions: in vivo, 504 h, time 21 day; outline: as §2
[17] = Toxicity in BALB/c nude mouse transfected with human HeLa cells assessed as lung damage at 15 mg/kg/day, iv for 21 days by H&E staining based immunohistochemistry; format: organism-based; conditions: in vivo, 504 h, time 21 day
Outline: (§3)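 After 3 weeks of daily iv dosing of HeLa-xenografted nude mice, organs were taken from one mouse per group. Fixed in 4% paraformaldehyde, paraffin-embedded and sectioned. Stained with Harris hematoxylin and eosin-phloxine, then examined microscopically for histopathology.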

[18] = Toxicity in BALB/c nude mouse transfected with human HeLa cells assessed as kidney damage at 30 mg/kg/day, iv for 21 days by H&E staining based immunohistochemistry; format: organism-based; conditions: in vivo, 504 h, time 21 day; outline: as §2
[19] = Toxicity in BALB/c nude mouse transfected with human HeLa cells assessed as kidney damage at 15 mg/kg/day, iv for 21 days by H&E staining based immunohistochemistry; format: organism-based; conditions: in vivo, 504 h, time 21 day; outline: as §3
[20] = Toxicity in BALB/c nude mouse transfected with human HeLa cells assessed as spleen damage at 30 mg/kg/day, iv for 21 days by H&E staining based immunohistochemistry; format: organism-based; conditions: in vivo, 504 h, time 21 day; outline: as §2
[21] = Toxicity in BALB/c nude mouse transfected with human HeLa cells assessed as spleen damage at 15 mg/kg/day, iv for 21 days by H&E staining based immunohistochemistry; format: organism-based; conditions: in vivo, 504 h, time 21 day; outline: as §3
HeLa [22] = assay: Induction of intracellular reactive oxygen species generation in human HeLa cells at 0.5 uM measured after 24 hrs by DCFH-DA staining based flow cytometry relative to CA-4; format: functional

COc1ccc(/C=C\c2cc(OC)c(OC)c(OC)c2)cc1OC(=O)c1cccc(Cn2cc(CCOC(=O)[C@H](N)Cc3cn(C)c4ccccc34)nn2)c1
Activity [1]: 40.3%
inhibition (Tubulin (Homo sapiens)): Dose-dependent effect
viability at 0.5 µM (HeLa [2]): 47.3%
Activity (HeLa [3]): 68.8%
Activity (HeLa [4]): Active
inhibition at 0.5 µM (HeLa [5]): 88%
inhibition (HeLa [6]): Active
inhibition in vivo at 30 mg/kg/day (HeLa [7]): 65.8%
inhibition in vivo at 15 mg/kg/day (HeLa [8]): 50.7%
Activity [9]: Non-Toxic
Activity [10]: Non-Toxic
Activity (HeLa [11]): 6.69%
Activity (HeLa [12]): 17.05%
Activity (HeLa [13]): Active
Activity (HeLa [14]): Dose-dependent effect
Activity [15]: Non-Toxic
Activity [16]: Non-Toxic
Activity [17]: Non-Toxic
Activity [18]: Non-Toxic
Activity [19]: Non-Toxic
Activity [20]: Non-Toxic
Activity [21]: Non-Toxic
fold change (FC) (HeLa [22]): 2.3
